Legend:
Homo sapiens = species on record: Homo sapiens; assay: Direct inhibition of the IgE-Germ line promoter (IGE-GLP-RGA) activity which is responsible in synthesis of IgE in human splenocytes; assay type: functional
Summary of the method: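 BL2 B-cells were stably transfected with luciferase under a 630 bp IgE-germline promoter fragment and selected in G418. Cells were lysed for dual-luciferase readout in duplicates, and IC₅₀ came from a logistic fit.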

B-cell = assay: Antiproliferative effects in the human B-cell line transfected with a plasmid in which luciferase gene is under the control of a 630bp, involved in the IL-4 response which induces IgE-GLP activity.; assay type: functional, cell-based
Summary of the method: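 Viability of the stably transfected BL2 luciferase-reporter clone was measured in cultures run in parallel with the reporter assay. Intact mitochondria were quantified in duplicates, and half-maximal inhibition came from a logistic fit.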

[1] = molecular target: Epidermal growth factor receptor (Homo sapiens, UniProt P00533); assay: Inhibition of EGF-induced Tyrosine phosphorylation in A431 cells expressing EGF-R
Sequence of Epidermal growth factor receptor (P00533 whole entry): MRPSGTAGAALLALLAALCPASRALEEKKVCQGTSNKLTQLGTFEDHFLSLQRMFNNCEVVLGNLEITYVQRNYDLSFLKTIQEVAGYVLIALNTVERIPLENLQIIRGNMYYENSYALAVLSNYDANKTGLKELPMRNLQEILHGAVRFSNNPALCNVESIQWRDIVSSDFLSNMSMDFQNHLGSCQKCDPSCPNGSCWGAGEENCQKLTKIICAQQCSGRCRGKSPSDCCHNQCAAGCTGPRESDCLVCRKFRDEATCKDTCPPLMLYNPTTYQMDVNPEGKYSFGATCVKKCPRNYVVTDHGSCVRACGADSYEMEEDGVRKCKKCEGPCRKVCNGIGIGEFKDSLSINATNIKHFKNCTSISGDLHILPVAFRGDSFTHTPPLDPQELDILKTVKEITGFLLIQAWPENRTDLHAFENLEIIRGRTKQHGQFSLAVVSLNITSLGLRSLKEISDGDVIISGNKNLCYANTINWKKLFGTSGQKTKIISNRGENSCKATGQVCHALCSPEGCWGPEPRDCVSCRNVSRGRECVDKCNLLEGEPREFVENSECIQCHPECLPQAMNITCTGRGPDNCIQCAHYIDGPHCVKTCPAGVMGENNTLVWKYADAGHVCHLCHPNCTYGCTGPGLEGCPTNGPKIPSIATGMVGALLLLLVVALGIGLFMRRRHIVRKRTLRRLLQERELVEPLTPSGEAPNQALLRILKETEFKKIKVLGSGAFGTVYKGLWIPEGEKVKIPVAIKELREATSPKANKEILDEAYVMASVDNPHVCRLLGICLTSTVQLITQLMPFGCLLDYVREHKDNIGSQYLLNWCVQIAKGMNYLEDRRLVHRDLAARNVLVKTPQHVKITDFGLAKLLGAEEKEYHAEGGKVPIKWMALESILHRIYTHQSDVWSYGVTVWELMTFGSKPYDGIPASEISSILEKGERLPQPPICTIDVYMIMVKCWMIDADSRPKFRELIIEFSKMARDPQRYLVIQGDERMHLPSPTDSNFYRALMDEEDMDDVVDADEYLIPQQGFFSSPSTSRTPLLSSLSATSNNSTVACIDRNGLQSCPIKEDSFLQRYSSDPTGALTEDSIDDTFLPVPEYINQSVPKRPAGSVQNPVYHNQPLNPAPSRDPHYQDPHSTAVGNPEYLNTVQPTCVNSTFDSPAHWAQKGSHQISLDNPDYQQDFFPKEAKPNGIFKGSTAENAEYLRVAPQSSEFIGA

| IC50 (Homo sapiens) [µM] | IC50 [1] [µM] | Structure (SMILES) | IC50 (B-cell) [µM] |
| --- | --- | --- | --- |
| > 2 | – | C[C@@H](Nc1ncnc2ccccc12)C1CCCCC1 | > 2 |
| > 2 | – | C[C@@H](Nc1ncnc2ccccc12)c1ccc2ccccc2c1 | > 2 |
| 0.13 | – | Cc1csc2ncnc(N[C@@H](C)c3ccccc3)c12 | 1.48 |
| > 2 | – | C[C@H](Nc1[nH]cnc2ncnc1-2)c1ccccc1 | > 2 |
| 1.02 | – | c1ccc2c(c1)CC[C@H]2Nc1ncnc2ccccc12 | > 2 |
| 0.045 | – | COc1ccc([C@H](C)Nc2ncnc3ccccc23)cc1 | > 2 |
| > 2 | – | C[C@H](Nc1nccc2ccccc12)c1ccccc1 | > 2 |
| – | 0.05 | C[C@H](Nc1[nH]cnc2c3ccccc3nc1-2)c1ccccc1 | – |
| 0.127 | – | C[C@H](Nc1ncnc2ccccc12)c1ccccc1 | > 2 |
| > 2 | – | Cc1cc2c(N[C@@H](C)c3ccccc3)[nH]cnc-2n1 | > 2 |
| > 2 | – | Cc1cc(N[C@@H](C)c2ccccc2)nc(N)n1 | > 2 |
| 0.147 | – | CC[C@H](Nc1ncnc2ccccc12)c1ccccc1 | > 2 |
| > 2 | – | Cc1cc(N[C@@H](C)c2ccccc2)c2ccccc2n1 | > 2 |
| 0.081 | – | C[C@H](Nc1ncnc2ccccc12)C1CCCCC1 | > 2 |
| > 2 | – | c1ccc(Nc2ncnc3ccccc23)cc1 | > 2 |
| > 2 | – | C[C@H](Nc1ncnc2ccsc12)c1ccccc1 | > 2 |
| > 2 | – | c1ccc2c(c1)CC[C@@H]2Nc1ncnc2ccccc12 | > 2 |
| > 2 | – | Cc1csc2c(N[C@@H](C)c3ccccc3)ncnc12 | > 2 |
| > 2 | – | COc1cc2ncnc(N[C@@H](C)c3ccccc3)c2cc1OC | > 2 |
| 0.023 | – | COc1cccc([C@H](C)Nc2ncnc3ccccc23)c1 | > 2 |
| > 2 | – | CC(c1ccccc1)N(C)c1ncnc2ccccc12 (centres undefined) | > 2 |
| 0.072 | – | C[C@H](Nc1ncnc2ccccc12)c1ccc(Br)cc1 | > 2 |
| 0.046 | – | Cc1ccc([C@H](C)Nc2ncnc3ccccc23)cc1 | > 2 |
| > 2 | – | C[C@@H](Nc1ncnc2ccccc12)c1ccccc1 | > 2 |
| > 2 | – | c1ccc(CNc2ncnc3ccccc23)cc1 | > 2 |
| 0.701 | – | C[C@H](Nc1ccnc2ccccc12)c1ccccc1 | > 2 |
| 0.149 | – | OC[C@H](Nc1ncnc2ccccc12)c1ccccc1 | > 2 |
| 0.931 | – | CSc1nccc(N[C@@H](C)c2ccccc2)n1 | > 2 |
| 0.014 | – | C[C@H](Nc1ncnc2ccccc12)c1ccc2ccccc2c1 | 1.63 |
| 0.37 | – | C[C@H](Nc1ncnc2sccc12)c1ccccc1 | > 2 |

Reference: ChEMBL document CHEMBL1134586, “S(+)-4-(1-Phenylethylamino)quinazolines as inhibitors of human immunoglobulin E synthesis: potency is dictated by stereochemistry and atomic point charges at N-1” (J Med Chem, 2001)
